Shown are actives, neighbours in structure and some others; about 2.7% of the full set was active somewhere.
NadD block: blocks S. aureus nicotinate mononucleotide adenylyltransferase; inhibition, % at 20 µM; purified NadD enzyme, colorimetric absorbance read-out; actives 0.78% (n = 360,000); in the data active means inhibition above about 26%
PP1 counter: counter-screen for PP5 inhibitors: inhibitors of human PP1-alpha | inhibition, % at 6.7 µM | actives 0.9% (n = 320,000) | P62136 | purified PP1alpha, OMFP fluorescence;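 active means inhibition above the mean inhibition of all tested compounds plus 3 SD, computed separately for each screening campaign, cut at about 15% in these data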
Rpn11 block: blocks the human proteasome subunit Rpn11; human 26S proteasome, Ub4-pepOG fluorescence polarization; 20S core pre-blocked with epoxomicin; actives 0.59% (n = 360,000); inhibition, % at 20 µM; AID 588493; O00487;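 active means inhibition at 20 µM, scaled to each plate's controls, above about 33%, limit read from the data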
TPT1 inh: inhibitors of Candida albicans tRNA 2'-phosphotransferase TPT1 | recombinant caTPT1, FP RNA substrate dephosphorylation | inhibition, % at 5 µM | actives 0.81% (n = 300,000) | AID 1962;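 active means inhibition above the mean of all tested compounds plus 3 SD, set per screening campaign, cut at about 24% in these data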;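 further: plate controls were DMSO alone for no effect and ferristatin control at 100 nM for full effect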
HNF4A DNA FP: change in binding of human HNF4 alpha to DNA; P41235; HNF4a-FITC DNA binding, fluorescence polarization, 1 h; activity change, % at 10 µM; actives 0.3% (n = 360,000); AID 1224865; in the data active means activity change above about 30%, passing the limit was not always enough
CSN deneddyl inh: blocks human CSN-mediated cullin deneddylation; Q92905; Purified CSN, SCF-Nedd8-OG deneddylation, fluorescence polarization; inhibition, % at 12.5 µM; actives 0.38% (n = 360,000); AID 651999;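 active means pattern-corrected inhibition above about 35%, with an unprinted fluorescence ratio check between 0.5 and 1.5, limit read from the data, passing the limit was not always enough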;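 further: 0% = enzyme with substrate and 100% = substrate without enzyme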
Target sequence (Q92905 whole entry, looked up, one chain of several): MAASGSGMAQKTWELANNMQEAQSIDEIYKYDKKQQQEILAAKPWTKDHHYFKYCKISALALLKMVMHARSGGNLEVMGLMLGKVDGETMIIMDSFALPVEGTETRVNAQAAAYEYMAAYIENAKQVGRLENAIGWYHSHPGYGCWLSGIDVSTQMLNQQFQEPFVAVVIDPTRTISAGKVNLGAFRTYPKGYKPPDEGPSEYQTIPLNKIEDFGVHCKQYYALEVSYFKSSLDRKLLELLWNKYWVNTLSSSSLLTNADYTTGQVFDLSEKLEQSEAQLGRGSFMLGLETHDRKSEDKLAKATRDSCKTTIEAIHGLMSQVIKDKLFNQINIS
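Material: human Csn5 produced in HEK293T cells; Input: enzyme 0.24 nM; Reagent: SCFSkp2-Nedd8OG substrate at 10 nM final; Dosing: 12.5 µM compound; Incubation: 90 min reaction at room temperature; Detection: fluorescence polarization of the substrate; Evaluation: % inhibition of substrate cleavage by Csn5; Control set: substrate-only high control, full reaction low control.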
TPT1 inh confirm: TPT1 (C. albicans) inhibition, confirmation. shares compounds with TPT1 inh. recombinant caTPT1, fluorescence polarization, RNase T1 coupled. inhibition, % at 5 µM. actives 74% (n = 2,400);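 active means inhibition above the primary screen limit, the mean inhibition of all tested compounds plus 3 SD, cut at about 25% in these data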
RNase T1 counter: blocks Aspergillus oryzae RNase T1, a TPT1 counter-screen | shares compounds with TPT1 inh | RNase T1 cleavage, fluorescence polarization, 1536-well | inhibition, % at 5 µM | actives 83% (n = 2,400) | AID 2153;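 active means inhibition above the solvent-only control well mean plus 3 SD, limit set per screening run, cut at about 23% in these data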;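 further: plate controls were DMSO wells with enzyme for no effect and wells without RNase T1 for full effect; inhibitors block cleavage so intact labeled substrate keeps polarization high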
Target sequence (P00651 whole entry, looked up): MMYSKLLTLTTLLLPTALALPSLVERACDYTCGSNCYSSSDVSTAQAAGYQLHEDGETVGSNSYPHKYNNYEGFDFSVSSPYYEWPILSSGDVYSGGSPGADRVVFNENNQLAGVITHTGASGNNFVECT
* = called active by the depositor; x = no result shown; + = active, no number; ! = a repeat was not active.

SMILES	NadD block	PP1 counter	Rpn11 block	TPT1 inh	HNF4A DNA FP	CSN deneddyl inh	TPT1 inh confirm	RNase T1 counter
COc1ccc(NC(=O)[C@@H]2[C@@H]3C(=O)N(C4CCCCC4)C(=O)[C@@H]3C3c4ccccc4C=CN32)cc1 (some centres undefined)	10	11	31	43*	14	9	50*	54*
CN(C)c1ccc(/C=c2\sc3n(c2=O)CCCN=3)cc1	-7	-4	x	103*	26	25	42*	59*
CCN1CCS/C1=C/C=C/C1=[N+](CC)CCS1	9	0	15	25*	15	-15	25*	33*
O=C(Cn1ncc2c3ccccc3n(Cc3cccc(Cl)c3)c2c1=O)NCc1ccccn1	10	10	x	69*	26	11	84*	90*
CCC(C)c1ccc(S(=O)(=O)N2CCN3CCCC3C2)cc1 (centres undefined)	-2	2	5	-1	2	2	x	x
CC(C)c1ccc(NC(=O)COC(=O)C2CC3C=CC2C3)cc1 (centres undefined)	-8	x	-6	x	1	0	x	x
COc1ccc(NS(=O)(=O)c2cc(NC(=O)CCNC(C)=O)ccc2N2CCCCC2)cc1	0	0	3	x	2	4	x	x
CN(C)CCCN(C(=O)c1ccc(Br)s1)c1nc2cc3c(cc2s1)OCCO3	-1	1	-3	31*	1	5	28*	30*
Cc1cccc(OCc2nnc(SC(C)C(=O)O)n2-c2ccccc2)c1 (centres undefined)	2	-5	1	0	-1	2	x	x
O=C1S/C(=C\c2ccc(N3CCOCC3)o2)C(=O)N1c1ccccc1	11	-2	x	+	-20	4	185*	166*
CC(=Nc1ccc(O)cc1)c1sc2ccccc2c1O	-6	1	21	55*	19	35	65*	80*
Cc1ccc(OCC(=O)N2CCN(c3ccc([N+](=O)[O-])c(N4CCOCC4)c3)CC2)cc1	0	7	-9	31*	1	-4	3	17
CCN(CCO)c1ccc(Nc2cc(-c3ccc(-c4ccccc4)cc3)ncn2)cc1	4	x	-6	x	5	8	x	x
CCCCN1C(=O)C(O)=C(C(C)=O)C1c1ccccc1 (centres undefined)	4	-2	-10	1	-2	-1	x	x
CCc1nc2c(OCc3ccc(C(F)(F)F)cc3)cccn2c1N(C)C(=O)C(C)C	1	x	2	x	6	-2	x	x
Cc1ccc(NC(=O)C2SC(=Nc3ccccc3)C(C(=O)Nc3ccc(Cl)cc3)=C2N)cc1 (centres undefined)	7	x	2	x	2	-1	x	x
CC(=Nc1ccccc1O)c1sc2ccccc2c1O	-2	0	x	104*	38*	8	125*	126*
COC(=O)c1ccc(CN(C(=O)N2CCN(C)CC2)S(=O)(=O)c2ccc(C)cc2)cc1	4	-1	0	4	-1	-4	x	x
Cc1ccccc1-c1cc2nc(NCCc3ccncc3)n(C)c(=O)c2s1	3	x	6	x	2	4	x	x
O=C(O)Cn1cc(/C=c2/sc3nc4ccccc4n3c2=O)c2ccccc21	5	2	37	39*	28	5	28*	37*
CN(c1ccccc1)S(=O)(=O)c1ccc(Cl)c(C(=O)Nc2ccccc2N2CCOCC2)c1	-9	x	-6	x	0	-5	x	x
O=C1NC(=O)/C(=C\c2ccc(Cl)nc2)S1	2	-4	-8	-1	1	-3	x	x
COc1ccc2c(Cl)c(C(=O)N/N=C3\CCCC(=O)C3)sc2c1	12	-2	x	97*	165	56	121*	115*
CC1=C(O)C(=O)C(c2c(C)cc(C)c(Br)c2C)=C(O)C1=O	0	x	-2	x	-25	6	x	x
CN(CC(=O)Nc1cccc(F)c1)C(=O)c1ccccc1OCC(=O)Nc1cccc(C(F)(F)F)c1	-9	1	-5	-3	-5	-5	x	x
SMILES	NadD block	PP1 counter	Rpn11 block	TPT1 inh	HNF4A DNA FP	CSN deneddyl inh	TPT1 inh confirm	RNase T1 counter
O=C1S/C(=C\c2ccc(N3CCOCC3)o2)C(=O)N1Cc1c(F)cccc1Cl	15	1	x	148*	138	-29	190*	174*
COc1nc(N)nc(N)c1NS(=O)(=O)c1ccc(C)cc1	-7	-1	3	2	3	2	x	x
COc1ccc(S(=O)(=O)N(C)c2ccc(C(=O)N3CCCCC3)cc2)cc1	3	-4	-15	-1	-2	2	x	x
COc1ccc(-n2c(C)c(C)c3c(N)ncnc32)cc1	-4	2	1	0	1	3	x	x
COc1cc(/C=N/Nc2cccc(C)c2)ccc1OC(=O)c1cccs1	8	4	1	3	0	2	x	x
C[C@@H]1CN([C@@H](C)CO)C(=O)c2cc(NC(=O)Nc3ccccc3)ccc2O[C@H]1CN(C)C(=O)Nc1cccc2ccccc12	5	x	1	x	1	-4	x	x
O=C(O)CCn1cc(/C=C2\SC(=S)NC2=O)c(-c2ccccc2)n1	-1	2	17	54*	4	10	1	7
CCN(CC)CCCNC(=O)c1cc2c(-c3cccc(OC)c3)nn(C)c2s1	-12	-4	-7	37*	3	1	4	5
CCN(CC)c1ccc(/C=N/NC(=O)c2cccc(S(=O)(=O)Nc3ccccc3OC)c2)c(O)c1	21	11	x	55*	18	7	78*	87*
CCOC(=O)c1ccc(N2CCOCC2)c(NC(=O)c2nccnc2C(=O)O)c1	4	3	-28	3	2	-3	x	x
CCOC(=O)C1=C(c2ccccc2)N=c2s/c(=C\c3ccc(O)cc3)c(=O)n2C1c1cccs1 (centres undefined)	35*	1	x	31*	22	45*	53*	60*
Cc1ccc(NC(=O)CN2C(=O)N/C(=C/c3ccc(C)s3)C2=O)cc1	17	7	x	71*	101	58*	66*	76*
CCOC(=O)C1CCN(C(=O)CN2C(=O)COc3ccc(C(C)(C)C)cc32)CC1	-2	-2	-12	-3	1	-2	x	x
Cc1c2cnn(CC(=O)NCCCN3CCCCC3C)c(=O)c2c(C)n1Cc1ccccc1 (centres undefined)	11	-1	30	24*	11	7	36*	44*
O=C(CNC(=O)c1ccccc1)N/N=C/C=C/c1ccccc1	-1	1	3	2	0	6	x	x
COc1ccc(/C=C2\Oc3cc(OC(=O)N4CCOCC4)ccc3C2=O)c(OC)c1	0	-5	29	111*	99*	44*	44*	65*
O=C(CCCn1c(=S)[nH]c2cc3c(cc2c1=O)OCO3)N1CCN(c2ccccc2)CC1	14	-2	0	2	1	3	x	x
CN1CCN(C(=O)c2cccc3c(-c4ccc(F)c(F)c4)coc23)CC1	-1	x	-11	x	-3	2	x	x

From PubChem BioAssay
